Consider three substances from article PMC3461514 (The Journal of Cell Biology, 2012).

The subject of series [1] is zebrafish embryos. The series can be described thus: Zebrafish dilated heart phenotype after San MO and cRNA coinjection. The format is in vivo, Danio rerio (zebrafish). The conditions noted are these: 1 ng MO injected alone at one-cell stage, scored at 48 hpf.
Series [2] has as its target KRIT1 FERM domain (Homo sapiens, UniProt O00522). The class given is binding. The conditions noted are these: GFP-KRIT1 F123 from HEK293 cell lysates, immunoblot. Background: A western blot detects proteins with antibodies after separation by electrophoresis.
Series [3] has as its system HUVEC. In words: Immunofluorescence localization of HA-KRIT1 at EC-cell junctions. The conditions noted are these: HA-tagged KRIT1 transfected HUVECs, 24 h, colocalization with VE-cadherin. The format is cell-based, human. In short, it runs like this: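 HUVECs in supplemented EC medium, nucleofected with HA-KRIT1 WT or L717,721A, plated on fibronectin-coated coverslips at ~90% confluence, grown 24 h; fixed 3.7% PFA 30 min, 0.2% Triton X-100 5 min, 10% goat serum block 1 h; mouse anti-HA plus rabbit anti-VE-cadherin 3 h RT, Alexa 488/568 secondaries 1 h; spinning-disk confocal, 40× oil, z-slices; ≥3 independent experiments.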

Series [4] relates to HUVECs. In words: Myosin light chain phosphorylation. The class given is cell-based, human. The conditions noted are these: siRNA-resistant KRIT1 coexpressed with anti-KRIT1 siRNA in HUVECs, immunoblot. Summed up:
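HUVECs were kept in supplemented EC medium and nucleofected with anti-KRIT1 siRNA, alone or together with cDNA for WT or L717,721A KRIT1. Phospho-myosin light chain was then assessed by immunoblotting.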

Ends that are not written are not given here.

Chain of KRIT1 FERM domain (O00522 420-734 limits assumed): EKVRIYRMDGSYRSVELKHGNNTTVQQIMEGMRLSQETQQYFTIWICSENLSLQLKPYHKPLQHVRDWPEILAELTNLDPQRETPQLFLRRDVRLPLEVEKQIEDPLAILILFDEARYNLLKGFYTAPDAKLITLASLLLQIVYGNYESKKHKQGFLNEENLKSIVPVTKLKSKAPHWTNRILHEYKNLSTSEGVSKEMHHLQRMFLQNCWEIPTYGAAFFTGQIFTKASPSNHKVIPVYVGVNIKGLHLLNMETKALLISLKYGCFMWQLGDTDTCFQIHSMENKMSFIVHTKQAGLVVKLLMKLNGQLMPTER

As for “5′-TTGAAGTCTCACTTTTGTCTCCATG-3′ (morpholino, further chemistry not given here) [San MO]”, the “heart dilation, zebrafish embryos” value in series [1] was 95%.
Consider “HEG1 C26 NAFA (SRHSCIFPGQYAPSAISDESRRRDYF; not fully specified)”, for which the KRIT1 binding entry in series [2] is recorded as “no effect on KRIT1 binding”.
For the substance “KRIT1: HA-tagged full-length wild-type human KRIT1 expressed in HUVECs”, the “localization at EC-cell junctions” value in series [3] is on record as “localized at EC–cell junctions”. In addition, in series [4], the “effect on increased myosin light chain phosphorylation caused by KRIT1 silencing” value is recorded as “reversed this effect”.
